Source: PubChem BioAssay
Hits are enriched below; roughly 5.2% of the tested compounds scored in any of these assays.
ALR inh – inhibitors of human sulfhydryl oxidase ALR; inhibition, % (no concentration beside the values); P55789; purified ALR, DTT oxidation, H2O2 HRP-luminol luminescence; AID 485317; 3.8% of 290,000 active;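 active means mean replicate inhibition above about 79%, with every replicate also reaching it, limit read from the data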
Target sequence (P55789 whole entry, looked up): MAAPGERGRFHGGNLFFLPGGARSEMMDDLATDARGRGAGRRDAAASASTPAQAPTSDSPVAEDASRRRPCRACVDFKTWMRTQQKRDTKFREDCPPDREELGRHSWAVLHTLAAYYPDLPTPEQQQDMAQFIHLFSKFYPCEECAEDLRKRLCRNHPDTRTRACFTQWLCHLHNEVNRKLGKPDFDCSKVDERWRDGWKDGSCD
ZTA counter – ZTA (EBV) inhibition in EBNA-1 counter-screen; 0.15% of 320,000 active; inhibition, % at 11 µM; ZTA-DNA binding, fluorescence polarization; AID 2234; in the data active means inhibition above about 33%
Target sequence (P03206 whole entry, looked up): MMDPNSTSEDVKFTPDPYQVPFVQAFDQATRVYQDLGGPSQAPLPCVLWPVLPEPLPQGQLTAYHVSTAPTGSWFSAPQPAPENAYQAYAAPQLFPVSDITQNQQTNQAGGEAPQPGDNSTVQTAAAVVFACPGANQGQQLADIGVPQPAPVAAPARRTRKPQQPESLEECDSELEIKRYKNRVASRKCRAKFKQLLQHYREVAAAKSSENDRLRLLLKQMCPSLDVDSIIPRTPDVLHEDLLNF
HCV core dimer – blocks dimerization of HCV core protein; TR-FRET GST/Flag-core106 dimerization, 1536-well; inhibition, % at 5 µM; 0.33% of 300,000 active;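 active means inhibition above the mean of all tested compounds plus 3 SD, set per screening campaign, cut at about 45% in these data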
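Assay system: Tagged HCV core106 pair (GST and Flag) | Buffer or medium: KF-containing HEPES buffer, pH 7.45, DTT, CHAPS, BSA | Also added: Eu donor and XL665 acceptor anti-tag antibodies | Dosing: One concentration, 5 µM, in 0.5% DMSO | Timing: 4 h at 22.5 °C | Technique: TR-FRET 671 and 617 nm emission | Repeats: Singlicate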
EBNA-1 inh – blocks EBNA-1 binding to DNA. EBNA-1 DNA binding, fluorescence polarization. inhibition, % at 14.8 µM. 0.34% of 300,000 active. AID 1950; in the data active means inhibition above about 28%
PfM18AAP inh – PfM18AAP enzyme inhibition; recombinant PfM18AAP, H-Glu-NHMec fluorogenic cleavage; inhibition, % at 7.35 µM; 1.2% of 290,000 active; AID 1822;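 active means inhibition above the campaign mean inhibition over all tested compounds plus 3 SD, cut at about 28% in these data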;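 further: 0% = plate median of test compound wells and 100% = 2 mM ZnCl2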
HCV NS3 hel inh – inhibitors of Hepatitis C virus NS3 helicase | inhibition, % at 10.9 µM | 0.56% of 290,000 active | NS3 helicase DNA unwinding, Cy5 molecular beacon fluorescence;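 active means inhibition above the mean of all tested compounds plus 3 SD, set per campaign, cut at about 35% in these data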;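 further: 0% = DMSO wells and 100% = thioflavine S control wells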
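assay system = NS3 helicase fragment of HCV | buffer or medium = MOPS pH 6.5, MgCl2, DTT, Tween20, BSA | timing = 60 min unwinding reaction at 25 °C after ATP addition | signal = Cy5 beacon fluorescence read at start and 1 h | read-out basis = % inhibition of unwinding | control set = low DMSO, high thioflavine S at 110 µM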
EBNA-1 inh conf – EBNA-1 (EBV) inhibition, confirmation; shares compounds with EBNA-1 inh; Recombinant EBNA-1 DBD, Cy5-DNA fluorescence polarization; inhibition, % at 14.8 µM; 35% of 830 active;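 active means mean inhibition across replicates above a set limit taken from the earlier primary screen, cut at about 28% in these data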;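 further: plate controls were EBNA-1 protein with DMSO for no effect and wells lacking EBNA-1 for full effect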
ZTA DNA inh trip – blocks Epstein-Barr virus ZTA in triplicate, EBNA-1 counter-screen; shares compounds with EBNA-1 inh; Zta-ZRE DNA binding, Cy5 fluorescence polarization; inhibition, % at 11.1 µM; 830 tested, under 10 active;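 active means mean inhibition over triplicates above a set limit taken from the primary EBNA-1 screen, cut at about 37% in these data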;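 further: purified full length Zta protein with Cy5 labeled ZRE DNA probe; 0% = Zta with DMSO and 100% = wells lacking Zta protein; inhibitors lower polarization by freeing the labeled DNA probe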
Numbers without * were called inactive; ? = inconclusive; . = no result shown; ! = a repeat was not active.

SMILES	ALR inh	ZTA counter	HCV core dimer	EBNA-1 inh	PfM18AAP inh	HCV NS3 hel inh	EBNA-1 inh conf	ZTA DNA inh trip
CSc1ccccc1NC(=O)Cn1nnc(-c2ccc(S(C)(=O)=O)cc2)n1	-7.1	-0.8	6.1	41.4*	0.1	-0.8	52.8*	1.9
CCOc1ccc(NC(=O)CN(C)C(=O)c2c(C)nn(-c3ccccc3)c2Cl)cc1OCC	-1.4	0.0	-3.9	12.5	.	.	.	.
O=C(Nc1ccc(F)cc1)Nc1cccnc1	4.5	.	.	.	6.7	1.3	.	.
Cc1cc(C(=O)CSc2nnnn2-c2ccccc2)c(C)n1CC1CCCO1 (centres undefined)	.	-0.3	9.2	151.3*	2.0	8.2	92.8*	2.3
COc1ccccc1Nc1ncc(C(=O)Nc2ccc(OC)c(OC)c2)c2ccccc12	7.5	1.1	4.3	79.6*	-4.4	18.4	54.9*	3.8
COc1ccc(/C=C(/C#N)C(=O)Nc2cccnc2)cc1OC	1.2	-4.5	0.9	-0.2	6.4	4.5	.	.
Cc1ccc(NC(=O)CSc2nnc(-c3ccccc3Br)o2)cc1C	-3.6	0.0	8.5	-11.0	4.6	-2.0	.	.
Cc1ccc2nc3c(c(C(=O)OC4CCOC4=O)c2c1)CCCC3 (centres undefined)	7.0	-0.5	-1.6	29.5*	3.2	8.8	6.3	5.5
COc1ccc(CCC(=O)N2CCN(C(=O)c3ccccc3)CC2)cc1	-6.7	7.2	0.7	0.1	-9.3	3.2	.	.
O=C(c1ccccc1F)N1CCN(S(=O)(=O)c2ccc(S(=O)(=O)N3CCCCCC3)cc2)CC1	-10.1	3.4	4.1	30.9*	2.0	-1.1	33.4*	-5.7
Nc1nccnc1C(=O)OCC(=O)C12CC3CC(CC(C3)C1)C2	1.2	-7.4	3.4	-2.9	.	.	.	.
Clc1ccc(N2CCN(c3ccnc(Cl)n3)CC2)cc1	59.0	3.6	1.1	-12.9	.	.	.	.
CC(/C=C1\SC(=S)N(c2ccc(C(=O)O)cc2)C1=O)=C\c1ccccc1	.	25.5	17.0	35.6*	11.6	4.0	-3.9	23.1
CC1=Nc2ccc(C)cc2/C1=C/c1c(N)n2oc(C)cc2nc1=O	-2.5	19.4	0.3	28.1*!	4.7	-4.0	32.7*	1.2
Cc1nc(NS(=O)(=O)c2ccccc2)sc1NC(=O)Nc1ccc(Cl)cc1	73.6	9.6	-8.1	-4.2	1.9	10.6	.	.
CCOC(=O)CSc1nc2c(sc(=S)n2-c2ccccc2OC)c(=O)n1-c1ccccc1OC	-4.0	-9.1	15.3	10.8	-1.3	7.8	.	.
COc1ccc(CC(=O)Nc2ccc(N3CCCC3)c(C)c2)cc1	69.6	6.4	2.1	-7.5	14.4	-52.9	.	.
CCOc1ccc(C(Nc2ccc(C)cc2)P2(=O)OCCCO2)cc1 (centres undefined)	?	-7.4	-2.4	-7.7	0.3	-3.8	.	.
COc1ccc(Cl)cc1S(=O)(=O)NC(C)C(=O)NCc1ccc2c(c1)OCO2 (centres undefined)	-1.4	-9.4	-2.6	-10.7	-13.4	-5.3	.	.
O=C(CSc1nnc(SCc2ccc(Cl)cc2)s1)N/N=C/c1c(Cl)cccc1Cl	-6.7	-15.0	6.2	35.3*	-1.8	2.3	-0.4	-6.3
O=C(NCc1cccs1)C1CCC(CNS(=O)(=O)c2ccc(Br)s2)CC1 (centres undefined)	2.0	-7.9	9.5	4.1	0.1	4.9	.	.
CCc1ccc(N2CC(C(=O)Nc3ccc(S(=O)(=O)NCC4CCCO4)cc3)CC2=O)cc1 (centres undefined)	-1.2	9.0	-1.2	94.0*	0.5	-26.2	28.9*	-17.6
O=C(CSc1nnc2c3c4c(sc3ncn12)CCCC4)NCc1ccco1	20.7	2.5	5.2	32.2*	5.5	2.6	-0.7	0.3
COc1ccc(OC)c(NC(=O)CS(=O)(=O)Cc2nc(-c3ccccc3C)oc2C)c1	-2.3	1.0	14.4	56.8*	4.0	-8.1	-12.4	-2.2
NS(=O)(=O)c1ccc(NC(=S)NC(=O)c2ccc3c(c2)OCO3)cc1	-3.7	10.2	0.7	61.1*	8.9	-3.4	72.3*	21.6
SMILES	ALR inh	ZTA counter	HCV core dimer	EBNA-1 inh	PfM18AAP inh	HCV NS3 hel inh	EBNA-1 inh conf	ZTA DNA inh trip
CN(C)c1ccc(NC(=O)Cn2c(=O)n(Cc3ccccc3)c(=O)c3ccccc32)cc1	2.3	9.7	0.4	43.3*	10.4	-2.3	34.9*	1.6
Cc1ccc(CSCC(=O)Nc2c(C)n(C)n(-c3ccccc3)c2=O)cc1	-8.3	-5.8	0.7	12.0	-2.3	-5.3	.	.
CCOC(=O)Cc1csc(NC(=O)CSc2nc(N)c3c(C)c(C)sc3n2)n1	.	3.4	1.8	168.8*	-22.9	-6.7	7.4	4.8
COc1ccc(/C=C/C(=O)OCC(=O)NC2CCCCC2C)c(OC)c1 (centres undefined)	.	-2.8	.	.	.	.	.	.
COC(=O)C(=N/Nc1ccccc1C(=O)OC)/C(C)=N/O	1.2	8.9	0.6	57.1*	-14.9	-1.6	42.4*	-1.8
COc1ccc(S(=O)(=O)Nc2ccc3c(c2)C(=O)N([C@H](C)CO)C[C@H](C)[C@@H](CN(C)C(=O)Nc2ccccc2)O3)cc1	-4.8	.	.	.	.	.	.	.
COc1ccc(C(=O)Nc2ccc(C(=O)Nc3cccc(C)c3)cc2)cc1	4.5	15.3	3.5	-3.7	-1.2	-3.9	.	.
C/C(=N\NC(=O)c1c(Br)c(C)nn1C)c1ccc(NC(=O)c2ccoc2C)cc1	1.3	9.1	-2.6	62.5*	2.1	3.7	72.4*	8.9
Cc1c(C#N)c(N)nc2c3c(sc12)NC(=O)CC3c1ccccc1 (centres undefined)	-12.5	-22.9	4.0	62.7*	-5.1	14.5	24.6	-1.8
O=C(Cc1ccccc1)N1CCN(C(=O)c2ccco2)CC1	1.8	0.1	-5.9	18.3	-9.7	-0.4	.	.
CCn1cc(CNC(=O)c2cccc([N+](=O)[O-])c2)c(C)n1	-1.1	-2.2	-7.0	-1.9	13.3	11.4	.	.
CC(=O)/C(=N\Nc1cccc(Cl)c1)Sc1nnc(-c2ccccc2)n1-c1ccccc1	14.4	9.2	19.6	33.3*	3.9	-15.9	15.6	-7.3
Cc1cnc(NC(=O)/C=C/c2ccc(Br)o2)s1	-15.5	-15.3	4.3	10.1	6.8	5.3	.	.
Cc1ccc(C)c(NC(=O)CSc2nc(=O)n(CCN3CCOCC3)c3c2CCCC3)c1	-0.6	-0.1	-0.1	0.2	.	.	.	.
